Source: ChEMBL document CHEMBL1124186, “Synthesis and evaluation of tylosin-related macrolides modified at the aldehyde function: a new series of orally effective antibiotics” (1988)
Converted amounts (≈) assume the structure as drawn.

Legend:
Streptococcus pyogenes [1] = experiment: Antimicrobial activity against Streptococcus pyogenes C203; assay type: functional
Streptococcus pyogenes [2] = experiment: Activity against Streptococcus pyogenes C203 when administered orally; assay type: functional; details: po
Outline: (§1)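 Mouse protection test: infected mice were dosed twice, at 1 and 5 h postinfection, either subcutaneously or orally. […] The result is expressed as ED50 in mg/kg × 2.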

Streptococcus pyogenes [3] = experiment: Activity against Streptococcus pyogenes C203 when administered sc; assay type: functional; outline: as §1
Haemophilus influenzae [4] = experiment: In vitro antimicrobial activity against Haemophilus influenzae.; assay type: functional
Enterococcus faecium = experiment: In vitro antimicrobial activity against Streptococcus faecium X66; assay type: functional, streptococcus fae-cium
Streptococcus pyogenes [5] = experiment: Effective dose against Streptococcus pyogenes C203 when administered sc; assay type: functional; outline: as §1
[6] = system: Staphylococcus epidermidis; experiment: In vitro antimicrobial activity against Staphylococcus epidermidis EPI1; assay type: functional
Streptococcus pyogenes [7] = experiment: In vivo effective dose against experimental infections in rodent caused by Streptococcus pyogenes C203 when administered sc; assay type: functional
Streptococcus pneumoniae [8] = experiment: In vitro antimicrobial activity against Streptococcus pneumoniae; assay type: functional
Staphylococcus aureus [9] = experiment: In vitro antimicrobial activity against Staphylococcus aureus X1; assay type: functional
Streptococcus pyogenes [10] = experiment: In vitro antimicrobial activity against Streptococcus pyogenes C203; assay type: functional
Rattus norvegicus [11] = experiment: Peripheral plasma levels in rats after oral administration of 100 mg/kg dose for 4 hr; assay type: functional, organism-based; design: dose 100 mg/kg
Outline: (§2)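 Rats received 100 mg/kg orally and were sampled for peripheral plasma. Concentrations were measured by Micrococcus luteus agar-diffusion microbiological assay in Antibiotic Medium 1, with zone sizes converted using the standard curve for the appropriate compound. Each value is the average of three rats per time point.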

Mus musculus [12] = experiment: Peripheral plasma levels in mice after oral administration of 100 mg/kg dose for 0.25 hr; assay type: functional, organism-based; design: dose 100 mg/kg
Outline: (§3)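 Mice were given the compound orally and sampled for peripheral plasma at each time point. Plasma was assayed microbiologically against Micrococcus luteus seeded in Antibiotic Medium 1. Inhibition zone sizes were read, and concentrations were calculated from each compound's own standard curve. Each value is the mean of five mice per time point.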

Rattus norvegicus [13] = experiment: Peripheral plasma levels in rats after oral administration of 100 mg/kg dose for 0.5 hr; assay type: functional, organism-based; design: dose 100 mg/kg; outline: as §2
Rattus norvegicus [14] = experiment: Peripheral plasma levels in rats after oral administration of 100 mg/kg dose for 1 hr; assay type: functional, organism-based; design: dose 100 mg/kg; outline: as §2
Mus musculus [15] = experiment: Peripheral plasma levels in mice after oral administration of 50 mg/kg dose for 1 hr; assay type: functional, organism-based; design: dose 50 mg/kg; outline: as §3
Mus musculus [16] = experiment: Peripheral plasma levels in mice after oral administration of 50 mg/kg dose for 2 hr; assay type: functional, organism-based; design: dose 50 mg/kg; outline: as §3
Mus musculus [17] = experiment: Peripheral plasma levels in mice after oral administration of 100 mg/kg dose for 1 hr; assay type: functional, organism-based; design: dose 100 mg/kg; outline: as §3
Streptococcus pyogenes [18] = experiment: In vivo effective dose against experimental infections in rodent caused by Streptococcus pyogenes C203 when administered orally; assay type: functional; details: po
Mus musculus [19] = experiment: Peripheral plasma levels in mice after oral administration of 50 mg/kg dose for 0.25 hr; assay type: functional, organism-based; design: dose 50 mg/kg; outline: as §3
Rattus norvegicus [20] = experiment: Peripheral plasma levels in rats after oral administration of 100 mg/kg dose for 0.25 hr; assay type: functional, organism-based; design: dose 100 mg/kg; outline: as §2
Mus musculus [21] = experiment: Peripheral plasma levels in mice after oral administration of 100 mg/kg dose for 0.5 hr; assay type: functional, organism-based; design: dose 100 mg/kg; outline: as §3
Rattus norvegicus [22] = experiment: Peripheral plasma levels in rats after oral administration of 100 mg/kg dose for 2 hr; assay type: functional, organism-based; design: dose 100 mg/kg; outline: as §2
Mus musculus [23] = experiment: Peripheral plasma levels in mice after oral administration of 50 mg/kg dose for 0.5 hr; assay type: functional, organism-based; design: dose 50 mg/kg; outline: as §3
Streptococcus pneumoniae [24] = experiment: In vivo effective dose against experimental infections in mice Streptococcus pneumoniae park when administered sc; assay type: functional
Streptococcus pneumoniae [25] = experiment: In vivo effective dose against experimental infections in mice Streptococcus pneumoniae park when administered orally; assay type: functional; details: po
Streptococcus [26] = experiment: In vitro antimicrobial activity against aerobic bacteria Streptococcus B 14; assay type: functional
Streptococcus [27] = experiment: In vitro antimicrobial activity against aerobic bacteria Streptococcus D 9960; assay type: functional
Streptococcus [28] = experiment: In vitro antimicrobial activity against aerobic bacteria Streptococcus D 8043; assay type: functional
Streptococcus [29] = experiment: In vitro antimicrobial activity against aerobic bacteria Streptococcus D 2041; assay type: functional
Streptococcus viridans = experiment: In vitro antimicrobial activity against aerobic bacteria Streptococcus viridans 9943; assay type: functional
Streptococcus [30] = experiment: In vitro antimicrobial activity against aerobic bacteria Streptococcus B 5; assay type: functional
[31] = system: Staphylococcus epidermidis; experiment: In vitro antimicrobial activity against aerobic bacteria Streptococcus epi 222; assay type: functional
Streptococcus pneumoniae [32] = experiment: In vitro antimicrobial activity against aerobic bacteria Streptococcus pneumoniae B1-438; assay type: functional, streptococcus pneum
[33] = system: Staphylococcus epidermidis; experiment: In vitro antimicrobial activity against aerobic bacteria Streptococcus epi 270; assay type: functional
Mus musculus [34] = experiment: Peripheral plasma levels in mice after oral administration of 100 mg/kg dose for 2 hr; assay type: functional, organism-based; design: dose 100 mg/kg; outline: as §3
Streptococcus [35] = experiment: In vitro antimicrobial activity against aerobic bacteria Streptococcus C 24; assay type: functional
Haemophilus influenzae [36] = experiment: In vitro antimicrobial activity against aerobic bacteria Haemophilus influenzae MX366,; assay type: functional
Streptococcus sanguinis = experiment: In vitro antimicrobial activity against aerobic bacteria Streptococcus sanguis MX132; assay type: functional
Staphylococcus aureus [37] = experiment: In vitro antimicrobial activity against aerobic bacteria Staphylococcus aureus V140,; assay type: functional
Streptococcus [38] = experiment: In vitro antimicrobial activity against aerobic bacteria Streptococcus G Kruder; assay type: functional; details: Streptococcus; read-out: MIC
Staphylococcus aureus [39] = experiment: In vitro antimicrobial activity against aerobic bacteria Staphylococcus aureus V41; assay type: functional
Mus musculus [40] = experiment: Peripheral plasma levels in mice after oral administration of 100 mg/kg dose for 4 hr; assay type: functional, organism-based; design: dose 100 mg/kg; outline: as §3
Staphylococcus aureus [41] = experiment: In vitro antimicrobial activity against aerobic bacteria Staphylococcus aureus 513E; assay type: functional
Streptococcus [42] = experiment: In vitro antimicrobial activity against aerobic bacteria Streptococcus B 8; assay type: functional
Haemophilus influenzae [43] = experiment: In vitro antimicrobial activity against aerobic bacteria Haemophilus influenzae 76; assay type: functional
Staphylococcus aureus [44] = experiment: In vitro antimicrobial activity against aerobic bacteria Staphylococcus aureus V135; assay type: functional
Staphylococcus aureus [45] = experiment: In vitro antimicrobial activity against aerobic bacteria Staphylococcus aureus X400; assay type: functional

## CC[C@H]1OC(=O)C[C@@H](O)[C@H](C)[C@@H](O[C@@H]2O[C@H](C)[C@@H](O)[C@H](N(C)C)[C@H]2OC(C)=O)[C@@H](CCOc2ccccc2)C[C@@H](C)C(=O)/C=C/C(C)=C/[C@@H]1CO[C@@H]1O[C@H](C)[C@@H](O)[C@@H](OC)[C@H]1OC
Streptococcus pyogenes [1]
  MIC: 1 µg/mL (≈ 1.12 µM)
Streptococcus pyogenes [2]
  ED50: 9 mg/kg
Streptococcus pyogenes [3]
  ED50: 1 mg/kg

## CC[C@H]1OC(=O)C[C@@H](O)[C@H](C)[C@@H](O[C@@H]2O[C@H](C)[C@@H](O[C@H]3C[C@@](C)(O)[C@@H](O)[C@H](C)O3)[C@H](N(C)C)[C@H]2O)[C@@H](C)C[C@@H](C)C(=O)/C=C/C(C)=C/[C@@H]1CO[C@@H]1O[C@H](C)[C@@H](O)[C@@H](O)[C@H]1OC [DEFORMYLMACROCIN]
Haemophilus influenzae [4]
  MIC: > 128 µg/mL
Streptococcus pyogenes [1]
  MIC: 2 µg/mL (≈ 2.29 µM)
Enterococcus faecium
  MIC: 128 µg/mL (≈ 146 µM)
Streptococcus pyogenes [5]
  ED50: > 10 mg/kg
[6]
  MIC: 2 µg/mL (≈ 2.29 µM)
Streptococcus pyogenes [7]
  ED50: > 10 mg/kg
Streptococcus pneumoniae [8]
  MIC: 64 µg/mL (≈ 73.2 µM)
Staphylococcus aureus [9]
  MIC: 2 µg/mL (≈ 2.29 µM)
Streptococcus pyogenes [10]
  MIC: 2 µg/mL (≈ 2.29 µM)

## CC[C@H]1OC(=O)C[C@@H](O)[C@H](C)[C@@H](O[C@@H]2O[C@H](C)[C@@H](O[C@H]3C[C@@](C)(O)[C@@H](O)[C@H](C)O3)[C@H](N(C)C)[C@H]2O)[C@@H](CCN2C(=O)c3ccccc3C2=O)C[C@@H](C)C(=O)/C=C/C(C)=C/[C@@H]1CO[C@@H]1O[C@H](C)[C@@H](O)[C@@H](OC)[C@H]1OC
Rattus norvegicus [11]
  Concentration: 1.4 µg/mL
Mus musculus [12]
  Concentration: 13.1 µg/mL
Haemophilus influenzae [4]
  MIC: > 128 µg/mL
Rattus norvegicus [13]
  Concentration: 1.6 µg/mL
Enterococcus faecium
  MIC: > 128 µg/mL
Rattus norvegicus [14]
  Concentration: 2.1 µg/mL
Mus musculus [15]
  Concentration: 1.6 µg/mL
Mus musculus [16]
  Concentration: 1.3 µg/mL
Mus musculus [17]
  Concentration: 6.9 µg/mL
Streptococcus pyogenes [18]
  ED50: 23 mg/kg
[6]
  MIC: 1 µg/mL (≈ 0.955 µM)
Streptococcus pyogenes [7]
  ED50: > 6.3 mg/kg
Streptococcus pneumoniae [8]
  MIC: 32 µg/mL (≈ 30.6 µM)
Mus musculus [19]
  Concentration: 2.4 µg/mL
Staphylococcus aureus [9]
  MIC: 1 µg/mL (≈ 0.955 µM)
Rattus norvegicus [20]
  Concentration: 0.5 µg/mL
Streptococcus pyogenes [10]
  MIC: 2 µg/mL (≈ 1.91 µM)
Mus musculus [21]
  Concentration: 6 µg/mL
Rattus norvegicus [22]
  Concentration: 1.4 µg/mL
Mus musculus [23]
  Concentration: 2.2 µg/mL

## CC[C@H]1OC(=O)C[C@@H](O)[C@H](C)[C@@H](O[C@@H]2O[C@H](C)[C@@H](O)[C@H](N(C)C)[C@H]2O)[C@@H](CCOc2ccc(Oc3ccccc3)cc2)C[C@@H](C)C(=O)/C=C/C(C)=C/[C@@H]1CO[C@@H]1O[C@H](C)[C@@H](O)[C@@H](OC)[C@H]1OC
Haemophilus influenzae [4]
  MIC: 16 µg/mL (≈ 17 µM)
Enterococcus faecium
  MIC: 0.5 µg/mL (≈ 0.531 µM)
Streptococcus pneumoniae [24]
  ED50: > 20 mg/kg
Streptococcus pyogenes [18]
  ED50: 29 mg/kg
Streptococcus pneumoniae [25]
  ED50: 38 mg/kg
[6]
  MIC: 0.5 µg/mL (≈ 0.531 µM)
Streptococcus pyogenes [7]
  ED50: > 10 mg/kg
Streptococcus pneumoniae [8]
  MIC: 0.25 µg/mL (≈ 0.265 µM)
Staphylococcus aureus [9]
  MIC: 0.5 µg/mL (≈ 0.531 µM)
Streptococcus pyogenes [10]
  MIC: 0.25 µg/mL (≈ 0.265 µM)

## CC[C@H]1OC(=O)C[C@@H](O)[C@H](C)[C@@H](O[C@@H]2O[C@H](C)[C@@H](O)[C@H](N(C)C)[C@H]2O)[C@@H](CCN2C(=O)c3ccccc3C2=O)C[C@@H](C)C(=O)/C=C/C(C)=C/[C@@H]1CO[C@@H]1O[C@H](C)[C@@H](O)[C@@H](OC)[C@H]1OC
Streptococcus [26]
  MIC: 8 µg/mL (≈ 8.86 µM)
Streptococcus [27]
  MIC: 4 µg/mL (≈ 4.43 µM)
Mus musculus [12]
  Concentration: < 0.1 µg/mL
Streptococcus [28]
  MIC: 4 µg/mL (≈ 4.43 µM)
Haemophilus influenzae [4]
  MIC: 32 µg/mL (≈ 35.4 µM)
Streptococcus [29]
  MIC: 8 µg/mL (≈ 8.86 µM)
Streptococcus viridans
  MIC: > 128 µg/mL
Streptococcus [30]
  MIC: 8 µg/mL (≈ 8.86 µM)
Enterococcus faecium
  MIC: 8 µg/mL (≈ 8.86 µM)
[31]
  MIC: 0.1 µg/mL (≈ 0.111 µM)
Streptococcus pneumoniae [32]
  MIC: > 128 µg/mL
[33]
  MIC: > 128 µg/mL
Mus musculus [15]
  Concentration: 0.8 µg/mL
Mus musculus [17]
  Concentration: 2.1 µg/mL
Streptococcus pyogenes [18]
  ED50: 15 mg/kg
Mus musculus [34]
  Concentration: 0.9 µg/mL
Streptococcus [35]
  MIC: 0.5 µg/mL (≈ 0.554 µM)
[6]
  MIC: 0.12 µg/mL (≈ 0.133 µM)
Haemophilus influenzae [36]
  MIC: 32 µg/mL (≈ 35.4 µM)
Streptococcus sanguinis
  MIC: 2 µg/mL (≈ 2.21 µM)
Streptococcus pyogenes [7]
  ED50: 2.7 mg/kg
Staphylococcus aureus [37]
  MIC: 0.5 µg/mL (≈ 0.554 µM)
Streptococcus [38]
  MIC: 32 µg/mL (≈ 35.4 µM)
Staphylococcus aureus [39]
  MIC: 0.25 µg/mL (≈ 0.277 µM)
Streptococcus pneumoniae [8]
  MIC: 2 µg/mL (≈ 2.21 µM)
Mus musculus [40]
  Concentration: 0.3 µg/mL
Staphylococcus aureus [9]
  MIC: 0.12 µg/mL (≈ 0.133 µM)
Staphylococcus aureus [41]
  MIC: 0.25 µg/mL (≈ 0.277 µM)
Streptococcus [42]
  MIC: 8 µg/mL (≈ 8.86 µM)
Streptococcus pyogenes [10]
  MIC: 0.25 µg/mL (≈ 0.277 µM)
Haemophilus influenzae [43]
  MIC: 32 µg/mL (≈ 35.4 µM)
Mus musculus [21]
  Concentration: < 0.1 µg/mL
Staphylococcus aureus [44]
  MIC: 0.5 µg/mL (≈ 0.554 µM)
Staphylococcus aureus [45]
  MIC: 0.5 µg/mL (≈ 0.554 µM)
